GalR3 antagonist – antagonists of human GalR3; O60755; inhibition, % at 3 µM; AID 651719; HEK293 GalR3-CNG cAMP membrane potential fluorescence; galR3 body fused to GalR1 C-terminus; 360,000 tested, 0.44% active;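 active = inhibition above the screen-wide average plus 3 SD, cut at about 13% in these data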;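 note: forskolin and galanin both at EC90 stimulate the cells; cAMP rise reported by CNG channel membrane potential dye signal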
NR2E3 ag-1 – agonists of human nuclear receptor NR2E3; inhibition of corepressor binding, % at 4.78 µM; Q9Y5X4; AID 2300; GST-NR2E3/biotin-RetCOR TR-FRET, 1536-well; 320,000 tested, 0.12% active;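 active = percent inhibition above the cutoff of mean plus 3 SD of all tested compounds, set per screening campaign, cut at about 20% in these data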
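Test system – NR2E3–RetCOR corepressor complex · Quantity – NR2E3 fusion 1.35 nM · Buffer or medium – Tris pH 7.5 · Incubation – Compound–protein incubation for 5 h at 4 °C · Technique – TR-FRET, Eu(K)-anti-GST donor, streptavidin-D2 acceptor, ex 340, em 617/671 nm · Evaluation – percent inhibition of 671/617 nm emission ratio versus biotin and DMSO controls · Plate – 1536-well format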
Jurkat NFkB inh – lowers PMA/ionomycin-induced NF-kB signal in Jurkat cells. PMA/ionomycin-induced NF-kB luciferase reporter, luminescence. inhibition, % at 4 µM. 330,000 tested, 0.53% active. AID 435003; in the data active = inhibition above about 50%
NR2E3 ag-2 – agonists of human NR2E3 nuclear receptor. Q9Y5X4. 360,000 tested, 0.35% active. inhibition of corepressor binding, % at 3.98 µM. CHO-S Gal4-NCOR/VP16-NR2E3 two-hybrid, luciferase. AID 602229;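 active = inhibition above the mean of all tested compounds plus 3 SD, cut at about 70% in these data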;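 note: higher means lower luciferase signal from less NR2E3 corepressor binding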
697 NFkB inh – lowers PMA/ionomycin-induced NF-kB signal in 697 B cells; 697 B-cell NF-kB luciferase reporter, 16 h; inhibition, % at 4 µM; 330,000 tested, 0.33% active; in the data active = inhibition above about 35%
GASC-1 inh – blocks human GASC-1 demethylase activity; GST-JMJD2C(1-420) H3K9me3 demethylation, DELFIA europium; 330,000 tested, 0.069% active; AID 2099; inhibition, % at 2.35 µM; Q9H3R0;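 active = more than half of a compound's replicate wells show inhibition beyond 50%, single wells judged on their own value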;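 note: signal counts dimethyl H3K9 product captured on neutravidin plate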
Target sequence (Q9H3R0 1-420 limits assumed): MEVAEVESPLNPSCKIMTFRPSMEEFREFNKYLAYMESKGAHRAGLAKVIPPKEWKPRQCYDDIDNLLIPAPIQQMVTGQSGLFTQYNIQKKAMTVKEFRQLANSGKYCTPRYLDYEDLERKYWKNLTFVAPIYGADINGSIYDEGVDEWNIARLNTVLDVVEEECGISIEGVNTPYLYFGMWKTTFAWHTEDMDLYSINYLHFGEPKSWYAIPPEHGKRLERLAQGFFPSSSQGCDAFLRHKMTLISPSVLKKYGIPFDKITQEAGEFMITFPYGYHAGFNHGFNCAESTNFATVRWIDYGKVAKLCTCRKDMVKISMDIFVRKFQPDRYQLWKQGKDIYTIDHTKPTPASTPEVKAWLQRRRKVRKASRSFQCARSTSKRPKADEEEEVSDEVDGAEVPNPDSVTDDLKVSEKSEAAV
Jurkat NFkB conf – lowers PMA/ionomycin-induced NF-kB signal in Jurkat cells. 2,700 tested, 27% active. inhibition, % at 4 µM. Jurkat NF-kB luciferase, 16 h. shares compounds with Jurkat NFkB inh;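 active = inhibition reaching about 45% at 4 µM in either replicate, limit read from the data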
697 NFkB conf – inhibitors of the PMA/ionomycin-induced NF-kB reporter in 697 B cells, retest; inhibition, % at 4 µM; AID 449746; shares compounds with 697 NFkB inh; 697 B-cell NF-kB luciferase, 16 h; 2,000 tested, 35% active; in the data active = inhibition mostly above about 28%, no sharp cut-off; inactive = mostly below about 22%
NR2E3 ag confirm – NR2E3 agonism confirmed in two-hybrid assay; shares compounds with NR2E3 ag-2; CHO-S mammalian two-hybrid NR2E3-NCOR, luciferase luminescence; inhibition, % at 3.98 µM; 2,300 tested, 51% active; AID 624378;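 active = average inhibition above a cutoff equal to the mean inhibition of all tested compounds plus one SD, cut at about 70% in these data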
VP16 counter – reduces GAL4-VP16 reporter signal in NR2E3 counterscreen | inhibition, % at 3.98 µM | shares compounds with NR2E3 ag-2 | CHO-S GAL4-VP16 luciferase reporter, luminescence | 2,300 tested, 29% active;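 active = mean inhibition above a cutoff equal to the average over all tested compounds plus one standard deviation, cut at about 70% in these data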;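 note: luciferase from a UAS reporter driven by GAL4-VP16 transactivation; higher means less reporter light so more repression of VP16 activity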
GalR3 antag conf – GalR3 (human) antagonism, confirmation; HEK293 GalR3 CNG cAMP biosensor, membrane potential fluorescence; galR3 fused to GalR1 carboxy tail; challenged with forskolin and galanin at EC90; 1,600 tested, 59% active; inhibition, % at 3 µM; shares compounds with GalR3 antagonist;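 active = inhibition above the primary screen's cutoff, the mean inhibition of all screened compounds plus 3 SD, cut at about 13% in these data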
HEK-CNG parental – counter-screen for GalR3 antagonists: nonspecific agonists in parental HEK-CNG cells; shares compounds with GalR3 antagonist; HEK293-CNG parental cells, cAMP membrane potential fluorescence; normalised: DMSO wells 0%, forskolin wells 100%; activation, % at 3 µM; 1,600 tested, 10% active; AID 652268; in the data active = activation above about 1.3%
Numbers stand for hits; - = inactive; . = no result given. Hits are enriched below; roughly 1.5% of the tested compounds scored in any of these assays.

SMILES	GalR3 antagonist	NR2E3 ag-1	Jurkat NFkB inh	NR2E3 ag-2	697 NFkB inh	GASC-1 inh	Jurkat NFkB conf	GalR3 antag conf	HEK-CNG parental	others
Cc1ccccc1CSc1nc2[nH]ncc2c(=O)[nH]1	-	-	-	-	-	-	.	.	.
O=C(c1cccc(N2CCCC2=O)c1)N1CCN(c2ccc(F)cc2)CC1	-	-	-	-	-	-	.	.	.
COc1ccc(-c2c[n+]3c(n2-c2ccc(C)cc2)CCCCC3)cc1	71.1	-	79.3	-	51.0	-	60.9	91.7	-	697 NFkB conf=65.2
COC(=O)Nc1nc2ccc(C(=O)c3cccs3)cc2[nH]1	-	-	-	-	-	-	.	.	.	697 NFkB conf=-
O=C(Sc1cccc2cccnc12)c1ccccc1Br	-	-	101	100	-	-	69	.	.	NR2E3 ag confirm=-;VP16 counter=-
COc1ccc(-c2sc3cc4c(cc3c2C#CCO)OCO4)cc1	-	-	-	-	-	-	.	.	.
COc1ccc(C2c3[nH]c4ccccc4c3CCN2C(=O)c2ccc(=O)n(C)n2)c(F)c1 (stereo not drawn)	-	-	-	-	-	-	.	.	.
Cc1ccc(S(=O)(=O)NCc2ccncc2)c(C)c1C	85.9	-	62.5	80.2	-	-	67.9	110.6	-	NR2E3 ag confirm=93.6;VP16 counter=85.1
COCCN(C(=O)COC(=O)CSc1ccc2ccccc2c1)c1c(N)n(Cc2ccccc2)c(=O)[nH]c1=O	-	-	-	-	-	-	.	.	.
Cc1ccc(C)c(N2CCN(C(=O)CN3C(=S)NC(C)(C)CC3C)CC2)c1 (stereo not drawn)	-	-	-	-	-	-	.	.	.
O=C(Cc1ccc(-c2ccccc2)cc1)NCc1ccccc1	-	-	62	-	-	-	-	.	.
Cc1ccc(C2C(C#N)=C(N)SC(N)=C2C#N)cc1	-	.	.	-	.	.	.	.	.
C=C1C(=O)C=C[C@]2(C)C[C@@H]3OC(=O)[C@](C)(O)[C@H]3C[C@@H]12	-	-	-	-	-	-	.	.	.	697 NFkB conf=-;NR2E3 ag confirm=-;VP16 counter=-
COC(=O)c1ccc(NC(=O)C(=O)c2cccn2C)cc1	.	-	-	-	-	-	-	-	-
O=C(NCCOc1ccccc1)c1cc([N+](=O)[O-])ccc1N1CCOCC1	-	-	60	-	-	-	57	.	.
Cc1ccc(C)c(NS(=O)(=O)c2ccc(-c3cnc(C4CC4)o3)cc2)c1	-	-	61	80	-	-	60	.	.	NR2E3 ag confirm=-;VP16 counter=-
Cc1ccc(-n2nc3c(=O)n(CC(=O)NC(C)CCc4ccccc4)nc(C)c3c2C)cc1 (stereo not drawn)	.	-	53	-	-	-	63	.	.	NR2E3 ag confirm=-;VP16 counter=-
COCCCNS(=O)(=O)c1ccc(S(=O)(=O)N2CCCC2)cc1	-	-	-	-	-	-	.	.	.
COc1ccc(C=C2c3ccccc3C(=O)c3ccccc32)c(OC)c1	-	-	66	-	-	-	61	.	.
